Screening results deposited in PubChem by several laboratories.
b-catenin transl: beta-catenin nuclear translocation modulation | HeLa beta-catenin nuclear translocation, immunofluorescence imaging | nuclear translocation activity, % at 5 µM | 0.3% of 190,000 active;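 active means nuclear translocation activity above 50% at 5 µM, with a well cell count of 50 or more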;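 further: per-cell ratio of nuclear to cytoplasmic median beta-catenin stain intensity; plate controls were DMSO negative control for no effect and GSK-3 inhibitor IX positive control for full effect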
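assay system = human HeLa cells, endogenous beta-catenin | times = compound treatment 24 h, 37°C, 5% CO2 | detection = Anti-beta-catenin immunofluorescence on PFA-fixed, Triton-permeabilized cells, DAPI nuclei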
Efa HMGR inh: blocks class II HMG-CoA reductase of Enterococcus faecalis; inhibition, % at 10 µM; 0.41% of 190,000 active; purified E. faecalis HMGR, NADPH absorbance 340 nm kinetic; AID 1066;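 active means inhibition above a set limit, the median over all tested compounds plus 3 SD, cut at about 9.5% in these data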;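 further: enzyme runs in reverse so mevalonate oxidation gives rising NADPH absorbance; 0% = complete reaction with DMSO and 100% = background rate lacking mevalonate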
PGE2 EP2 inh: EP2 receptor (human) inhibition | AID 1422 | P43116 | inhibition, % at 25 µM | 0.52% of 260,000 active | C6 glioma cells expressing human EP2, cAMP TR-FRET; cells stimulated with saturating PGE2;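 active means percent inhibition above 40 after rounding to a whole number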;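 further: rat C6 glioma host cells with rolipram phosphodiesterase inhibitor present; the protocol text gives 20 µM as final concentration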
Target sequence (P43116 whole entry, looked up): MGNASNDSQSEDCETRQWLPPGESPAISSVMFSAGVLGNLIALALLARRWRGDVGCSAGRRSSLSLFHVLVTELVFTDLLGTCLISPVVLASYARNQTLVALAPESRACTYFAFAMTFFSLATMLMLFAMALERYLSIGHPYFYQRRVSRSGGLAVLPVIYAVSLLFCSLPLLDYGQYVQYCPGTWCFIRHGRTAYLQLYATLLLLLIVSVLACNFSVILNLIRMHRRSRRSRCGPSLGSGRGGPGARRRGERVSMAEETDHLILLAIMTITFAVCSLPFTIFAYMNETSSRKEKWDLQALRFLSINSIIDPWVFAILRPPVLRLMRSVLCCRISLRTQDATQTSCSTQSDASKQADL
EP2 mod: modulates human prostaglandin E2 receptor EP2 signaling. P43116. EP2-expressing cells, cAMP HTRF FRET, PGE2 co-stimulation. induction, % at 25 µM. 0.83% of 260,000 active;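 active means compounds whose cAMP rise, as percent of the full-agonist control response, exceeds 60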;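 further: rat C6 glioma line stably carrying human EP2 under a CMV promoter; the protocol text gives 20 µM as final concentration; 100% = response of wells given 1 µM PGE2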
MT stabilize HCS: microtubule stabilization, imaging screen. HeLa tubulin immunostaining HCS, 24 h; share of cells brighter than vehicle mean+2SD. % tubulin-high responders, % at 10 µM. 0.83% of 200,000 active;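 active means plate Z-score above 3 for both tubulin-high and condensed-nucleus cell shares, with cell loss under 80%, at 10 µM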;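 further: anti alpha tubulin signal scored within the nucleus-defined area of each cell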
TbHK1 inh: T. brucei hexokinase 1 inhibition; recombinant TbHK1, G6PDH-coupled NADH A340; 0.11% of 220,000 active; inhibition, % at 10 µM;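 active means inhibition of 50% or more in the single-dose primary screen; inactive means inhibition below 50%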
Active calls of the source: *; / = not tested or not shown; ! = not active in a repeat. This is a sample that favours compounds with a hit; in the whole collection about 2.4% have one here.

SMILES | b-catenin transl | Efa HMGR inh | PGE2 EP2 inh | EP2 mod | MT stabilize HCS | TbHK1 inh
COc1cccc(C2CC(=O)Nc3cc4c(cc32)CCC4)c1 (stereo not given) | 2 | -3 | 8 | -2 | 17* | -2
CSc1nc2sc3c(c2c2nnnn12)CCCC3 | 3 | -4 | 66* | 14 | 6 | -18
CC(C)(C)n1nnnc1SCC(=O)Nc1nn(-c2ccccc2)nc1C(N)=O | -3 | 10.0* | 6 | 51 | 2 | 2
CCN1CC(CN(C)Cc2nc(-c3cccs3)no2)CC1=O (stereo not given) | 0 | -2 | 4 | -5 | 2 | -11
CCCOC(=O)C(C)n1c(-c2ccccc2)nc2ccccc2c1=O (stereo not given) | 1 | 0 | 20 | 61* | 3 | 10
Cn1c(=O)c2c(SCc3ccccc3)nc(C3CC3)nc2n(C)c1=O | 0 | / | 5 | 73* | / | -8
CCOC(=O)C1=C(C)NC(C)=C(C(=O)OCC)C1c1cc2cc(C)c(Cl)cc2[nH]c1=O | / | / | 6 | 21 | / | /
CCc1cc2ccc(OC)cc2nc1SCC(=O)Nc1ccc2c(c1)OCO2 | / | / | 12 | 76* | / | /
CCOc1ccc(C2C(C#N)=C(N)Oc3cc(C)oc(=O)c32)cc1 (stereo not given) | 1 | 16* | 4 | 1 | 2 | 2
COc1ccc(OC)c(C(c2nnnn2C2CCCC2)N2CCN(c3ccccc3F)CC2)c1 (stereo not given) | -2 | -5 | 5 | 66*! | 3 | -10
O=[N+]([O-])c1cccc(CNc2ccc3c(c2)CCC3)c1 | / | 1 | 17 | 46 | 2 | -1
CCC1(C)CC2(CCCN(CCC(=O)c3ccccc3)C2)CCO1 (stereo not given) | -2 | -7 | 81*! | -94 | 4 | -1
Cc1ccc(C2C(C#N)=C(N)Oc3cc(C)oc(=O)c32)o1 (stereo not given) | 0 | -3 | 15 | 19 | 1 | -3
Cn1c(=S)c2[nH]c(SCCN3C(=O)c4ccccc4C3=O)nc2n(C)c1=O | / | / | 41* | 21 | / | /
C=CCn1c(SCC(=O)Nc2ccc(Cl)cc2)nc2sc(C)c(C)c2c1=O | / | / | 11 | -66 | / | /
CN1CCN(CN2C(=O)[C@H]3[C@H]4C=C[C@@H]([C@@H]3C2=O)[C@H]2[C@@H]3C(=O)N(CN5CCN(C)CC5)C(=O)[C@@H]3[C@@H]42)CC1 | / | / | 53* | 8 | / | /
CN(C)CCCNc1ncc(C(F)(F)F)cc1Cl | -4 | -1 | 4 | -22 | 14* | -2
O=C(NCCc1nc(-c2ccncc2)n[nH]1)C12CC3CC(CC(C3)C1)C2 | / | / | / | -23 | / | /
Cc1ccc(NCc2nnc(SCC(=O)OC(C)C)n2C)cc1Cl | / | / | 4 | -56 | / | /
COCCN(C(=O)c1c(Cl)cnn1C)c1nc2c(s1)CCc1c-2cnn1C | / | / | 8 | -17 | / | /
Cc1[nH]nc2c1C1(CCC3(CC1)OCCO3)C(C#N)=C(N)O2 | / | 10* | 3 | 13 | 2 | 1
COc1cccc(C2CC(=O)NC(SC)=C2C#N)c1 (stereo not given) | / | 4 | 7 | 12 | 4 | -1
CCOC(=O)c1c(CN(CC)CC)oc2cc(Br)c(O)cc12 | / | -8 | 9 | 5 | 2 | -1
O=C(Nc1ccc(Cl)c(C(F)(F)F)c1)NC1CC2CCCC(C1)N2C1CC1 (stereo not given) | / | / | 41* | / | 2 | 4
Cc1cc(C)c(S(=O)(=O)c2ccccc2)c(OC(=O)c2c(F)cccc2F)n1 | -2 | 14* | 2 | -9 | 1 | 3
SMILES | b-catenin transl | Efa HMGR inh | PGE2 EP2 inh | EP2 mod | MT stabilize HCS | TbHK1 inh
Cc1ccc(-n2nnnc2SCC(=O)Nc2nc3ccccc3s2)c(C)c1 | / | / | 11 | -52 | / | /
COc1ccc(C(c2nnnn2C2CCCCC2)N2CCN(c3ccccc3F)CC2)cc1OC (stereo not given) | / | / | 13 | -4 | / | /
Cc1cc2c(cc3c(=O)n(CC(=O)NC4CCCCC4C)nc(C)n32)o1 (stereo not given) | / | / | / | -14 | / | /
O=S(=O)(Nc1cccc(-c2ccc3nncn3n2)c1)c1cccs1 | 0 | -3 | 8 | 14 | 4 | -3
COc1ccc(NC(=O)c2ccco2)cc1NC(=O)c1cccc2ccccc12 | / | / | 7 | -11 | / | /
CCc1cc2cc3c(cc2nc1SCC(=O)Nc1cc(OC)cc(OC)c1)OCO3 | / | / | 12 | 69* | / | /
CCCCOC(=O)Cn1c(-c2ccccc2)nc2ccccc2c1=O | 1 | -3 | 6 | 37 | 4 | 3
COc1ccc(S(=O)(=O)Nc2cccc(-c3ccc4nncn4n3)c2)cc1F | 3 | -6 | 4 | 6 | 30* | -4
O=S(=O)(c1ccc(Br)cc1)N1CCN(S(=O)(=O)c2ccc(Br)cc2)CC1 | / | / | 42* | -1 | / | /
O=C1CC(c2cccc([N+](=O)[O-])c2)c2c(ccc3ccccc23)N1 (stereo not given) | -1 | 1 | 26 | -8 | 50* | 1
COc1ccc(/C=N/NC(=O)c2ccccc2Cl)cc1CSc1nc2ccccc2s1 | 332* | -4 | 5 | -31 | 17 | -15
CC(C)(C)NC(=O)CSc1nc2cc3c(cc2cc1Cc1ccccc1)OCO3 | / | / | 10 | 81* | / | /
Cc1cc(-c2cc(N)c(=O)n(CC(=O)NCCOc3ccccc3)n2)c(C)o1 | / | / | 7 | -96 | / | /
O=C(Nc1cccnc1)c1ccc(COc2ccccc2Br)o1 | / | 2 | 4 | -30 | 26* | 1
CCc1cc2c(C)cc(C)cc2nc1SCC(=O)NCc1ccc2c(c1)OCO2 | / | / | 19 | 72* | / | /
CC[C@@H](Cn1nnc2ccccc2c1=O)NC(=O)Cc1ccccc1F | / | / | 4 | 4 | / | /
O=C(CN1CCC(c2nc3ccccc3s2)CC1)Nc1ccc2c(c1)OCCO2 | / | / | 13 | -189 | / | /
Cc1cc2c(cc3c(=O)n(CC(=O)N4CCN(c5ccccc5F)CC4)nc(C)n32)s1 | / | / | / | -40 | / | /
COc1ccc2c(c1)-c1c(ssc1=S)C(C)(C)N2C(=O)CSC1=NCCS1 | 0 | 1 | 12 | 50 | 2 | -5
CCN1CC(CN(C)Cc2nc(-c3ccc(C(F)(F)F)cc3)no2)CC1=O (stereo not given) | 57* | -3 | 8 | 1 | 2 | 1
COc1ccc([N+](=O)[O-])cc1COc1cc(C)cc2oc(=O)cc(-c3ccccc3)c12 | -5 | -1 | 4 | 1 | 18* | -9
Cc1cc(N2CCC(O)(c3ccccc3F)CC2)nc(C)n1 | / | / | / | -30 | / | /
COc1ccccc1C(C)NC(=O)c1ccc(C)o1 (stereo not given) | / | -3 | 11 | -19 | 44* | -2
CCn1c(=O)c2c(nc(SCc3c(F)cccc3Cl)n2C)n(C)c1=O | / | / | 10 | -41 | / | /
COc1ccc(OC)c(C(C)NC(=O)c2ccco2)c1 (stereo not given) | 3 | 2 | 10 | 26 | 26* | -2
COc1ccc(NS(=O)(=O)c2cccc(C(=O)NNC(=O)c3cc(C)oc3C)c2)cc1 | -1 | -2 | 3 | 23 | 2 | 2
CCOc1ccc2c(c1)-c1c(ssc1=S)C(C)(C)N2C(=O)c1ccco1 | 68* | 1 | 6 | 26 | 13 | -13
Cc1ccc(C2CC(=O)Nc3c2ccc2ccccc32)cc1[N+](=O)[O-] (stereo not given) | -1 | 0 | 6 | -10 | 3 | 31
COCCOc1ccc(CN2CCc3sccc3C2C)cc1OC (stereo not given) | / | / | 4 | -28 | / | /
